KCNQ1 act: potentiators or activators of KCNQ1 channel, primary screen, cell-based, thallium flux, high-throughput. CHO-K1 KCNQ1, thallium flux FluxOR fluorescence; stronger effect = higher value. B-score at 10 µM. hit rate 0.35% among 310,000. AID 2648, 2010;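 active = fluorescence ratio B-score, a plate-corrected score, at least three library SD, with initial intensity B-score within 5 SD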
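Assay system: stable KCNQ1 CHO-K1 line; medium: assay buffer, equal DMSO in all wells; timing: 90 min dye loading and 20 min compound exposure, both at room temperature; technique: kinetic FluxOR thallium fluorescence, 10-s 1-Hz baseline, 110-s post-stimulus read; read-out basis: B score of baseline-normalized fluorescence ratio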
KCNK9 block: KCNK9 potassium channel inhibitors, primary screen, HEK293 cells, thallium flux; Potassium channel subfamily K member 9 (Homo sapiens), Q9NPC2; FluxOR thallium flux fluorescence; stronger effect = lower value; B-score at 10 µM; hit rate 1.2% among 310,000;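 active = ratio B-score over 3 SD below the library mean, with starting fluorescence within 5 SD of its mean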;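 note: negative B-score means less thallium flux so channel inhibition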
Kir21 inh: inhibitors of mouse Kir2.1 inward-rectifier potassium channel | Inward rectifier potassium channel 2 (Mus musculus), P35561 | HEK293-Kir2.1, FluxOR thallium flux fluorescence; stronger effect = lower value | B-score at 10 µM | hit rate 0.85% among 310,000 | AID 1672, 2009;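 active = fluorescence ratio B-score at or below minus 3 SD of library scores, with starting-brightness B-score within 2 SD, cut at about -4.2 in these data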;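 note: channel flux triggered by added potassium and thallium sulfate stimulus; B-score of peak minus minimum fluorescence over baseline after thallium stimulus; more negative B-score means stronger Kir2.1 block with less thallium influx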
KCNQ1 block: inhibitors of human KCNQ1 channel, primary screen, cell-based, thallium flux, high-throughput. CHO-K1 KCNQ1, FluxOR thallium flux fluorescence; stronger effect = higher value. hit rate 1.3% among 310,000. B-score at 10 µM. Potassium voltage-gated channel subfamily KQT member 1 (Homo sapiens), P51787;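 active = compounds whose thallium flux B-score, printed positive for inhibition, exceeds three library SD while starting fluorescence stays within three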;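 note: channel opened by potassium depolarization with thallium stimulus after 20 min compound exposure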
KCNK3 block: human KCNK3 channel inhibitors, primary screen, CHO cells, FluxOR thallium flux, B-score | B-score at 10 µM | hit rate 0.84% among 340,000 | FluxOR fluorescence; stronger effect = lower value | Potassium channel subfamily K member 3 (Homo sapiens), O14649;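 active = B-score under library mean minus 4 SD, starting fluorescence ratio at most library mean plus 5 SD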;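 note: more negative B-score means stronger inhibition of thallium flux through KCNK3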
hERG rescue: hERG rescue from dofetilide block, primary screen, cell-based, CHO-hERG, FluxOR thallium flux, dofetilide IC70; hit rate 0.51% among 310,000; dofetilide IC70 present; Voltage-gated inwardly rectifying potassium channel KCNH2 (Homo sapiens), Q12809; activation (rescue from dofetilide block), less the hit threshold, % at 10 µM;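 active = activation above the mean of controls blocked by dofetilide plus 5 SD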;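 note: thallium influx through hERG after potassium depolarization seen as dye fluorescence rise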
Active calls of the source: *. Shown are actives, neighbours in structure and some others; about 3.7% of the full set was active somewhere.

Results for COc1ccc(/C=C/C(=O)Nc2ccccc2C(=O)N2CCCC2)cc1 ?
KCNQ1 act: inactive; KCNK9 block: inactive; Kir21 inh: -1.4; KCNQ1 block: inactive; KCNK3 block: inactive; hERG rescue: -15

How did CCC(=O)Nc1ccccc1C(=O)OCC(=O)c1cccc2ccccc12 do in these assays?
KCNQ1 act: inactive; KCNK9 block: -7.3*; Kir21 inh: 1.4; KCNQ1 block: inactive; KCNK3 block: -11*; hERG rescue: -10

What do the screens show for `COc1ccc(CC(=O)OCC(=O)Nc2cc(Cl)ccc2C)cc1`?
KCNK3 block: inactive

Results for O=C(CNS(=O)(=O)c1c(Cl)cccc1Cl)N1CCCCCC1 ?
KCNQ1 act: inactive; KCNK9 block: inactive; Kir21 inh: -4.6*; KCNQ1 block: inactive; KCNK3 block: inactive; hERG rescue: -2

What do the screens show for `Cc1ccccc1NC(=S)N1CCCN(Cc2ccc(F)cc2)C1`?
KCNQ1 act: inactive; KCNK9 block: inactive; Kir21 inh: -4.5*; KCNQ1 block: inactive; KCNK3 block: inactive; hERG rescue: -10

What do the screens show for `CC#CCN1c2ccccc2[C@]23C[C@@H](C(=O)OC)N(C(=O)c4ccc(Br)cc4)C2=NC(C(=O)OC)=C(C(=O)OC)[C@H]13`?
KCNQ1 act: inactive; KCNK9 block: inactive; Kir21 inh: -0.21; KCNQ1 block: inactive; hERG rescue: -4

Results for CCOc1ccc(-c2c(=O)n(O)c3ccccc3[n+]2[O-])cc1 ?
KCNQ1 act: 12*; KCNK9 block: inactive; Kir21 inh: -0.47; KCNQ1 block: inactive; KCNK3 block: inactive; hERG rescue: 18*

Results for O=C(O)CC(NC(=O)C1CCCCC1)c1cc([N+](=O)[O-])ccc1Cl (stereo unspecified) ?
KCNQ1 act: inactive; KCNK9 block: inactive; Kir21 inh: 0.31; KCNQ1 block: 12*; KCNK3 block: inactive; hERG rescue: -17

How did Cc1ccccc1N1C(=O)C2CCCN2C1=S (stereo unspecified) do in these assays?
KCNK3 block: inactive

Results for O=C(Nc1ccc(O)cc1)c1ccccc1OCc1ccccc1 ?
KCNQ1 act: inactive; KCNK9 block: inactive; Kir21 inh: -2.4; KCNQ1 block: inactive; KCNK3 block: inactive; hERG rescue: -2

How did CC1(C)C[C@H]2C3=CCC4[C@@]5(C)CC[C@H](O)[C@@](C)(CO)C5CC[C@@]4(C)[C@]3(C)C[C@@H](O)[C@@]2(CO)[C@@H](O)[C@@H]1O (stereo partly specified) do in these assays?
KCNK3 block: inactive

What do the screens show for `Nc1nc(=S)[nH]c2c1C1(CCCC1)Cc1ccccc1-2`?
KCNQ1 act: inactive; KCNK9 block: inactive; Kir21 inh: -1.5; KCNQ1 block: inactive; KCNK3 block: inactive; hERG rescue: 6.1*

What do the screens show for `COc1cc(-c2cc(C(=O)Nc3ccc(O)cc3)c3ccccc3n2)cc(OC)c1OC`?
KCNQ1 act: inactive; KCNK9 block: inactive; Kir21 inh: 0.89; KCNQ1 block: inactive; KCNK3 block: inactive; hERG rescue: -15

How did COc1ccc(CNC(=O)CCC(=O)N2CCN(S(=O)(=O)c3cc([N+](=O)[O-])ccc3C)CC2)cc1 do in these assays?
KCNK3 block: inactive

Results for Cc1sc(NC(=O)c2ccco2)c(C(c2ccccc2)N2CCC(C)CC2)c1C (stereo unspecified) ?
KCNQ1 act: inactive; KCNK9 block: -7*; Kir21 inh: -0.67; KCNQ1 block: inactive; KCNK3 block: inactive; hERG rescue: -13

Results for Cc1ccc2nc(/C(C#N)=C\c3ccc(N4CCOCC4)o3)[nH]c2c1 ?
KCNQ1 act: inactive; KCNK9 block: inactive; Kir21 inh: -4.5; KCNQ1 block: 6*; KCNK3 block: inactive; hERG rescue: -8

How did CC1(C)CC(=O)C=C(Nc2ccc(C(=O)O)c(O)c2)C1 do in these assays?
KCNQ1 act: inactive; KCNK9 block: inactive; Kir21 inh: -0.57; KCNQ1 block: inactive; KCNK3 block: inactive; hERG rescue: -5

What do the screens show for `CCOC(=O)c1c(-c2ccccc2)oc2ccc(OCC(O)CNCCN(C)C)cc12` (stereo unspecified)?
KCNQ1 act: inactive; KCNK9 block: inactive; Kir21 inh: -5.2*; KCNQ1 block: inactive; KCNK3 block: inactive; hERG rescue: -11

How did O=C(COC(=O)c1ccncc1)Nc1cccc2ccccc12 do in these assays?
KCNK3 block: -8.8*

High-throughput results as filed in PubChem BioAssay.
